Test results as given in ChEMBL document CHEMBL1255566, “Rigid analogues of the α2-adrenergic blocker atipamezole: small changes, big consequences” (J Med Chem, 2010).

Key:
[1] = molecular target: T1, Alpha-1B adrenergic receptor (Homo sapiens, UniProt P35368); experiment: Displacement of [3H]-prazosin from human adrenergic alpha-1b receptor expressed in CHO cells after 120 mins by liquid scintillation counting; assay type: cell-based
T1 sequence (P35368 whole entry): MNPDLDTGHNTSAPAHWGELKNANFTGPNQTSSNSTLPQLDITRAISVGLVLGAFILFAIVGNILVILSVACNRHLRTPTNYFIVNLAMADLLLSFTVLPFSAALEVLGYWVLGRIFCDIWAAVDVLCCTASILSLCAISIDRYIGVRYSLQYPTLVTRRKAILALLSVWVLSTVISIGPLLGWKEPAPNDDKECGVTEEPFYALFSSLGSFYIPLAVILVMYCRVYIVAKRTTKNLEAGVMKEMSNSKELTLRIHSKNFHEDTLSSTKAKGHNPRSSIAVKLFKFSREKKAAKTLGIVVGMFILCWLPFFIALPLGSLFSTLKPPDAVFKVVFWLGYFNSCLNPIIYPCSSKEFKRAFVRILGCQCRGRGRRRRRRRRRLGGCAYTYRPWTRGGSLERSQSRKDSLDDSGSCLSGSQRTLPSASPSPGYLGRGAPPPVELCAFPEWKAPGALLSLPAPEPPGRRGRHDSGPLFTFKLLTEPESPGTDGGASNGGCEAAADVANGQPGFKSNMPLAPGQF
In short: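 Competition binding at human α1b receptors stably expressed in CHO cells. Affinity values are means ± SEM of at least two experiments, each in duplicate.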

[2] = molecular target: T2, Alpha-2A adrenergic receptor (Homo sapiens, UniProt P08913); experiment: Displacement of [3H]-RX821002 from human adrenergic alpha2A receptor expressed in rat C6 cells after 120 mins by liquid scintillation counting; assay type: cell-based
T2 sequence (P08913 whole entry): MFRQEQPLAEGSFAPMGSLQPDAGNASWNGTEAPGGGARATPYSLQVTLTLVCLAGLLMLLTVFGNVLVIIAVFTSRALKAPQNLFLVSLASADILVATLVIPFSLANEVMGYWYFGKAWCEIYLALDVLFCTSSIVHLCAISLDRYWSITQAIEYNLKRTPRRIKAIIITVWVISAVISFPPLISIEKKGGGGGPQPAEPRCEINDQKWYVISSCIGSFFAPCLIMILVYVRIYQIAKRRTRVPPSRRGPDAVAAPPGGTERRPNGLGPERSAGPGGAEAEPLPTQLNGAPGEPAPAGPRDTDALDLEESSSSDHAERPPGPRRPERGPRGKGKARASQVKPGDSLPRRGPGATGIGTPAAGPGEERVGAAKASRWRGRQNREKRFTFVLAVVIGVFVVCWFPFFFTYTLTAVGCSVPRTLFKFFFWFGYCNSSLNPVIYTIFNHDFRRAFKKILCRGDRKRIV
In short: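 Competition binding at human α2A receptors expressed in C6 glial cells. Affinity values are means ± SEM of at least two experiments, each in duplicate.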

[3] = molecular target: T3, Alpha-2C adrenergic receptor (Homo sapiens, UniProt P18825); experiment: Displacement of [3H]-RX821002 from human adrenergic Alpha-2C receptor expressed in rat C6 cells after 120 mins by liquid scintillation counting; assay type: cell-based
T3 sequence (P18825 whole entry): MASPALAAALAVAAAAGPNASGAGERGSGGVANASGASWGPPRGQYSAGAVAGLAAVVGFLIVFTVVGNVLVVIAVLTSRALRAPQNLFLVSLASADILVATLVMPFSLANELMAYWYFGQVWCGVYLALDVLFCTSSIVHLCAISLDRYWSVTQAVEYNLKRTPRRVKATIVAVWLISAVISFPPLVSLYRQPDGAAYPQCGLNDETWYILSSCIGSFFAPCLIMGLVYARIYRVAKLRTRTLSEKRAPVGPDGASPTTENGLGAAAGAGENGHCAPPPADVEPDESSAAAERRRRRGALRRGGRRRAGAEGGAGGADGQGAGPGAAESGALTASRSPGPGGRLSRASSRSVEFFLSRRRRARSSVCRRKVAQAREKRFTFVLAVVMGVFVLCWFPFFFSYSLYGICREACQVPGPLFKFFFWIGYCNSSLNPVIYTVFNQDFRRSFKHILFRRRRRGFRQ

[4] = molecular target: T4, Alpha-2B adrenergic receptor (Homo sapiens, UniProt P18089); experiment: Displacement of [3H]-RX821002 from human adrenergic alpha2B receptor expressed in rat C6 cells after 120 mins by liquid scintillation counting; assay type: cell-based
T4 sequence (P18089 whole entry): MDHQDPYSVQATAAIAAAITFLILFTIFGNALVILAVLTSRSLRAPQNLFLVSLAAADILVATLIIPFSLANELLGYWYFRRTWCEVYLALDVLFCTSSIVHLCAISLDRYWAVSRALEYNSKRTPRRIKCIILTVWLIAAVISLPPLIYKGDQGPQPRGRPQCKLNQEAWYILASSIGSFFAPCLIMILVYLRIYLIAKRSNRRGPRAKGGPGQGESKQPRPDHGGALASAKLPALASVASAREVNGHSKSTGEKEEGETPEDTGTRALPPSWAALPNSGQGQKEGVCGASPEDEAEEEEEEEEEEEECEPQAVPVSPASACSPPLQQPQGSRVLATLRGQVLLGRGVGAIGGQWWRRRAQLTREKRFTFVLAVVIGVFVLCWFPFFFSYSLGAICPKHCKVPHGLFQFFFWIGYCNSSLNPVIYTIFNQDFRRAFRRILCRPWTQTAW

[5] = test system: Mus musculus; experiment: Ratio of ED50 for santihypothermic activity in po dosed NMRI mouse to ED50 for antihypothermic activity in ip dosed NMRI mouse; assay type: functional
In short: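 Guanabenz-induced hypothermia in mice, five animals per dose. ED50 (the dose inhibiting hypothermia in 50% of guanabenz-treated animals) was obtained after oral gavage and after intraperitoneal injection, and the ratio po/ip was then calculated.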

[6] = test system: Mus musculus; experiment: Antihypothermic activity in po dosed NMRI mouse assessed as inhibition of guanabenz-induced hypothermia administered 35 mins before guanabenz challenge measured after 25 mins; assay type: functional
In short: (§1)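 Mice got the compound by intraperitoneal injection or oral gavage before guanabenz challenge, and reversal of guanabenz-induced hypothermia was scored. Five animals were tested per dose. ED50 is the dose giving an inhibitory effect in 50% of guanabenz-treated animals, with 95% confidence limits.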

[7] = test system: Mus musculus; experiment: Antihypothermic activity in ip dosed NMRI mouse assessed as inhibition of guanabenz-induced hypothermia administered 5 mins before guanabenz challenge measured after 25 mins; assay type: functional; in short: as §1
[8] = molecular target: T5, Alpha-2A adrenergic receptor (Homo sapiens) (UniProt P08913); experiment: Antagonist activity at human adrenergic alpha2A receptor expressed in CHO cells assessed as inhibition of adrenaline-induced [35S]GTPgammaS binding after 30 mins by scintillation counting; assay type: functional, cell-based
T5 sequence (whole entry): T2 sequence (P08913 whole entry)
In short: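 Inhibition of adrenaline-stimulated [35S]GTPγS binding in CHO cells expressing human α2A receptors. Compounds were also run alone to check for any stimulation of [35S]GTPγS binding. Antagonist potency is reported as pKB, taken as the potency that inhibits 50% of adrenaline-induced binding.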

SMILES	Ki [1] [nM]	Ki [2] [nM]	Ki [3] [nM]	Ki [4] [nM]	Ratio ED50 [5]	ED50 [6] [mg/kg]	ED50 [7] [mg/kg]	pKb [8]	ED50 ([6]; Mus musculus, NMRI, po, read-out: ED50) [mg/kg]	ED50 ([7]; Mus musculus, NMRI, ip, read-out: ED50) [mg/kg]
CO[C@@H]1c2ccccc2[C@H]2C[C@]21c1cnc[nH]1 (relative stereo)	912	11.7	66.1	24	–	–	–	–	–	–
c1ccc2c(c1)C[C@]1(c3c[nH]cn3)C[C@H]21 (stereo in doubt; (-)-1) [listing 1 of 2 here]	1.05	0.0282	0.129	0.11	5	0.04	0.008	–	–	–
c1ccc2c(c1)[C@H]1C[C@@]1(c1c[nH]cn1)C21CC1 (stereo in doubt; 10) [listing 1 of 2 here]	–	–	–	–	–	–	–	9.05	–	–
CC(C)O[C@H]1c2ccccc2[C@H]2C[C@]21c1c[nH]cn1 (relative stereo)	316	45.7	89.1	11.7	–	–	–	6.88	–	–
c1ccc2c(c1)[C@H]1C[C@@]1(c1c[nH]cn1)C21CC1 (stereo in doubt; 10) [listing 2 of 2 here]	14.8	0.603	2.69	3.72	3.7	–	0.06	–	–	–
c1ccc2c(c1)[C@H]1C[C@@]1(c1c[nH]cn1)C21CC1 (stereo in doubt; (+)-10) [listing 1 of 2 here]	18.2	0.331	2.14	1.91	2.8	0.22	0.08	–	–	–
c1ccc2c(c1)[C@H]1C[C@@]1(c1c[nH]cn1)C21CC1 (stereo in doubt; (-)-10) [listing 1 of 2 here]	–	–	–	–	–	–	–	7.75	–	–
CC[C@H]1[C@@H]2c3ccccc3C[C@]12c1c[nH]cn1	16.6	0.138	0.17	0.182	–	–	–	–	–	–
C[C@H]1c2ccccc2[C@H]2C[C@]21c1c[nH]cn1 (relative stereo)	–	–	–	–	1.5	–	–	9.54	0.009	0.006
CO[C@H]1c2ccccc2[C@H]2C[C@]21c1c[nH]cn1 (stereo in doubt; (+)-3) [listing 1 of 2 here]	63.1	0.562	1.95	2.82	2.3	0.07	0.03	–	–	–
CO[C@H]1c2ccccc2[C@H]2C[C@]21c1c[nH]cn1 (stereo in doubt; (+)-3) [listing 2 of 2 here]	–	–	–	–	–	–	–	8.54	–	–
c1ccc2c(c1)C[C@]1(c3c[nH]cn3)C[C@H]21 (stereo in doubt; 1) [listing 1 of 2 here]	1.32	0.0692	0.178	0.115	4	0.12	0.03	–	–	–
CO[C@H]1c2ccccc2[C@H]2C[C@]21c1c[nH]cn1 (relative stereo) [listing 1 of 2 here]	–	–	–	–	–	–	–	8.28	–	–
c1ccc2c(c1)C[C@]1(c3c[nH]cn3)C[C@H]21 (stereo in doubt; (-)-1) [listing 2 of 2 here]	–	–	–	–	–	–	–	10.2	–	–
CO[C@H]1c2ccccc2[C@H]2C[C@]21c1c[nH]cn1 (stereo in doubt; (-)-3) [listing 1 of 2 here]	–	–	–	–	–	–	–	6.44	–	–
CO[C@H]1c2ccccc2[C@H]2C[C@]21c1c[nH]cn1 (stereo in doubt; (-)-3) [listing 2 of 2 here]	1780	55	195	145	–	–	–	–	–	–
CCCO[C@H]1c2ccccc2[C@H]2C[C@]21c1cnc[nH]1 (relative stereo)	11.5	3.98	1.55	6.46	–	–	–	–	–	–
c1ccc2c(c1)C[C@]1(c3c[nH]cn3)C[C@H]21 (stereo in doubt; 1) [listing 2 of 2 here]	–	–	–	–	–	–	–	9.78	–	–
c1ccc2c(c1)[C@H]1C[C@@]1(c1c[nH]cn1)C21CC1 (stereo in doubt; (-)-10) [listing 2 of 2 here]	97.7	3.89	20.4	6.76	10.4	1.87	0.18	–	–	–
CO[C@H]1c2ccccc2[C@H]2C[C@]21c1c[nH]cn1 (relative stereo) [listing 2 of 2 here]	102	1.74	5.75	7.76	3.1	0.28	0.09	–	–	–
C[C@H]1c2ccccc2[C@H]2C[C@]21c1cnc[nH]1 (relative stereo)	6.17	0.219	0.537	0.692	–	–	–	–	–	–
c1ccc2c(c1)[C@H]1C[C@@]1(c1c[nH]cn1)C21CC1 (stereo in doubt; (+)-10) [listing 2 of 2 here]	–	–	–	–	–	–	–	8.88	–	–
CCC1(c2cnc[nH]2)Cc2ccccc2C1 [ATIPAMEZOLE]	1950	1.86	4.17	2.24	–	–	–	–	–	–
CO[C@@H]1c2ccccc2[C@H]2C[C@]21c1c[nH]cn1 (relative stereo)	–	–	–	–	–	–	–	6.9	–	–
